The list is not random: actives were taken first. Their share in the collection is about 1.9%.
HGIII-sPLA2 inh: Blocks human group III sPLA2 activity | QFRET BODIPY PC-A2 liposome hydrolysis, fluorescence | 370,000 compounds, 0.56% hits | Q9NZ20 | inhibition, % at 12.2 µM;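 active = inhibition above mean plus 3 SD of compounds lying within the high and low control bounds, cut at about 19% in these data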
PLCg1 inh: PLC-gamma1 (human) inhibition, primary screen; P19174; purified PLC-gamma1, fluorogenic substrate, fluorescence; inhibition, % at 12.2 µM; 370,000 compounds, 0.84% hits; AID 720700; in the data active = inhibition above about 9.5%
Tb MetRS inh: Trypanosoma brucei MetRS inhibition; inhibition, % at 11.9 µM; purified T. brucei MetRS, ATP depletion, Kinase-Glo luminescence; 360,000 compounds, 0.4% hits;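 active = inhibition above a per-plate cutoff of the control wells' mean inhibition plus 3 SD, cut at about 5.5% in these data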
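Dosing: 11.9 µM compound single dose, 0.9% DMSO; Assay system: purified T. brucei MetRS enzyme; Measured by: Kinase-Glo luciferase luminescence reporting remaining unconsumed ATP; Schedule: 15 min plus 2 h at 25 °C.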
PLC-beta3 inh: inhibitors of human phospholipase C beta3; Purified PLC-beta3, fluorogenic substrate, fluorescence; inhibition, % at 12.2 µM; 370,000 compounds, 0.18% hits; AID 720704; in the data active = inhibition above about 11%
DAGLB inh: blocks human DAGLB lipase activity. Q8NCG7. HEK293T DAGLB membrane lysate, EnzChek fluorogenic substrate. inhibition, % at 5.17 µM. 340,000 compounds, 0.059% hits. AID 504411; in the data active = inhibition above about 34%
sPLA2 confirm: human GIII-sPLA2 inhibition, confirmation. recombinant hGIII-sPLA2, BODIPY PC-A2 QFRET fluorescence. shares compounds with HGIII-sPLA2 inh. 2,000 compounds, 34% hits. inhibition, % at 12.2 µM;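 active = mean inhibition across triplicates above the hit cutoff set in the earlier primary screen, cut at about 19% in these data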
BODIPY interf: optically interferes with 535nm fluorescence in sPLA2 counter-screen. shares compounds with HGIII-sPLA2 inh. BODIPY FL product fluorescence interference, QFRET. inhibition, % at 12.2 µM. 2,000 compounds, 8.5% hits. AID 743282;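 active = average inhibition above the solvent-only control mean plus 3 SD, cut at about 6% in these data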
535nm interf DR: 535nm optical interference dose response, HGIII-sPLA2 counter-screen; 240 tested, under 10 active; BODIPY FL product fluorescence interference, cell-free; shares compounds with HGIII-sPLA2 inh; AID 743455; IC50, µM;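 active = IC50 at or below 10 µM; inactive = IC50 above 10 µM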
Large screens that a line does not name were inactive (follow-up assays come after a bar, where shown).

CCOP(=O)(OCC)C(NC(=O)Nc1ccc(Cl)cc1)C(N)=O (stereo not given)	none
CCOCCCNC(=S)Nc1ccc(Br)cc1Cl	HGIII-sPLA2 inh 20.1 | sPLA2 confirm inactive | BODIPY interf inactive
C=CCn1c(SCC(=O)Nc2ccccc2OCC)nnc1-c1ccc(C(C)(C)C)cc1	none (no result: Tb MetRS inh, DAGLB inh)
Fc1ccc(NC(=S)Nc2ccccc2OC(F)F)cc1Cl	none
CC(=O)N1CCN(C(=O)c2ccc(CNC(=O)c3cccc(Br)c3)cc2)CC1	none (no result: Tb MetRS inh, DAGLB inh)
Cc1ccc2nc(-c3ccccn3)c(Nc3ccccc3C)n2c1	HGIII-sPLA2 inh 26.5 | sPLA2 confirm 23.6 | BODIPY interf inactive
COCCCNC(=S)NNC(=S)NCCCOC	HGIII-sPLA2 inh 22 (no result: DAGLB inh) | sPLA2 confirm inactive | BODIPY interf inactive
CCC(=O)OCCCN1CCC2(CCC(c3ccccc3)CC2)C1=O (stereo not given)	none (no result: Tb MetRS inh, DAGLB inh)
O=C(Nc1ccccc1C(F)(F)F)O[C@@H]1CC[C@@]23CCCN2C(=O)CCC[C@H]3C1	none (no result: Tb MetRS inh, DAGLB inh)
O=c1c(-c2ccco2)nc2ccccc2n1C(c1ccccn1)c1nc2ccccc2[nH]1 (stereo not given)	HGIII-sPLA2 inh 22.6 (no result: DAGLB inh) | sPLA2 confirm inactive | BODIPY interf inactive
c1ccc(CC2CCN(C(c3cccs3)c3nnnn3C3CCCC3)CC2)cc1 (stereo not given)	none
CC1=C(C(=O)N(C)C)CC(CC(=O)NCc2cccc3ccccc23)C(=O)N1CCCN1CCCC1=O (stereo not given)	HGIII-sPLA2 inh 21.2 | sPLA2 confirm inactive | BODIPY interf inactive
COc1ccc(C2Nc3ccccc3NC3=C2C(=O)CC(C)(C)C3)cc1OC (stereo not given)	none
Nc1ccc(C(=O)N/N=C\c2cc(N=Nc3cccc4ccccc34)ccc2O)cc1	HGIII-sPLA2 inh 34 | sPLA2 confirm 38 | BODIPY interf 8.2
Cc1ccc2c(c1)N(CCCC(=O)NCc1c(F)cccc1F)C(=O)CO2	none (no result: Tb MetRS inh, DAGLB inh)
NS(=O)(=O)c1ccc(N=Nc2c(O)c(C(=O)O)cc3ccccc23)cc1	HGIII-sPLA2 inh 33 | sPLA2 confirm 25 | BODIPY interf inactive
COC(=O)c1cc2c(c3c4cc(F)ccc4n(S(=O)(=O)c4ccccc4)c13)C(=O)N(C)C2	none (no result: Tb MetRS inh, DAGLB inh)
O=C(Nc1cccs1)Nc1c(F)c(F)cc(F)c1F	HGIII-sPLA2 inh 21.4 | sPLA2 confirm inactive | BODIPY interf inactive
CC(C)(C)c1ccc(OCCCCCCN2CCNCC2)cc1	HGIII-sPLA2 inh 23 | sPLA2 confirm inactive | BODIPY interf inactive
O=C(NC(=S)N1CCN(c2ccc(C(F)(F)F)cc2[N+](=O)[O-])CC1)c1cccs1	HGIII-sPLA2 inh 31.2 | sPLA2 confirm 46.9 | BODIPY interf 9.5
O=C(N/N=C/c1c(O)ccc2ccccc12)c1ccc(CO)nc1	HGIII-sPLA2 inh 25 | sPLA2 confirm inactive | BODIPY interf inactive
C=CCN1C(=O)[C@@H](CC(=O)NCc2ccc(C)o2)[C@]2(C(=O)OCC)CCCCC/C=C/12	none (no result: Tb MetRS inh, DAGLB inh)
O=C(NNC(=S)Nc1ccc(F)cc1)c1cccc([N+](=O)[O-])c1	HGIII-sPLA2 inh 25 | sPLA2 confirm 31 | BODIPY interf inactive
O=C(NNC(=S)NC(=O)c1ccccc1[N+](=O)[O-])c1ccccc1Cl	HGIII-sPLA2 inh 36 | sPLA2 confirm 31 | BODIPY interf inactive | 535nm interf DR inactive
O=c1nc(NCc2ccccc2Cl)cn[nH]1	HGIII-sPLA2 inh 25 | sPLA2 confirm inactive | BODIPY interf inactive
Cc1cc(NC(=O)CSc2nnc(-c3ccncc3)n2Cc2ccccc2)n(-c2ccccc2)n1	none
COC(=O)c1ccc(CCc2cc(O)c(Br)cc2O)cc1	HGIII-sPLA2 inh 30 | sPLA2 confirm inactive | BODIPY interf inactive
CN1C(=O)C2(c3ccccc31)c1c(oc3ccccc3c1=O)C(=O)N2CCCO (stereo not given)	HGIII-sPLA2 inh 21 | sPLA2 confirm inactive | BODIPY interf inactive
CC1CCN(CC(=O)Nc2cc(C(F)(F)F)ccc2Cl)CC1	HGIII-sPLA2 inh 21 | sPLA2 confirm inactive | BODIPY interf inactive
CC(C)(Oc1ccc(Cl)cc1)C(=O)NC1CC1	HGIII-sPLA2 inh 21 | sPLA2 confirm inactive | BODIPY interf inactive
